Reference: ChEMBL document CHEMBL1125212, “Dual-action cephalosporins: cephalosporin 3'-quinolone carbamates” (J Med Chem, 1991)
In brackets after ≈: the same amount, converted by molar mass.

Columns and labels:
[1] = test system: Citrobacter freundii; experiment: The compound was tested in vitro for minimum inhibitory concentration against Citrobacter Freundii BS-16; type: functional
Method in brief: (§1)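 Agar dilution on Mueller-Hinton agar using 2-fold serial dilutions, giving final 128 to 0.0156 μg/mL (extended to 0.000977 μg/mL where needed). Inoculum was overnight broth culture diluted 100-fold, about 3×10^4 CFU/spot, applied by replicator. MIC read after overnight incubation at 36 °C.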

[2] = test system: Enterococcus faecalis; experiment: The compound was tested in vitro for minimum inhibitory concentration against Enterococcus faecalis ATCC 29212; type: functional; method in brief: as §1
[3] = test system: Escherichia coli; experiment: Inhibitory activity on replicative DNA biosynthesis in Escherichia coli H560 (permeabilised cells); type: functional, organism-based
Method in brief: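 E. coli H560 cells permeabilized with toluene. ATP-dependent incorporation of [3H]thymidine into trichloroacetic acid-insoluble material was measured. IC50 taken as the concentration giving 50% inhibition.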

[4] = test system: Micrococcus luteus; experiment: The compound was tested in vitro for minimum inhibitory concentration against Micrococcus luteus ATCC 9341; type: functional; method in brief: as §1
[5] = test system: Pseudomonas aeruginosa; experiment: Effective dose against mouse infected with Pseudomonas aeruginosa 8780 (LDs-240); type: functional
Method in brief: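 CD1 Swiss albino mice (18-20 g) infected intraperitoneally with 0.5 mL of diluted bacterial suspension. Challenge expressed as a multiple of LD50. Drug given subcutaneously at the dorsal neck base within 5 min of infection (1.0 mL), with a second treatment 3 h after infection. Dose range 250 to 0.05 mg/kg. Six mice per group. ED50 by the Reed-Muench method.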

[6] = test system: Streptococcus pneumoniae; experiment: Effective dose against mouse infected with Streptococcus pneumoniae 6301(LDs-5623); type: functional
Method in brief: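 Mouse protection test in CD1 Swiss albino mice (18-20 g) given an intraperitoneal challenge (0.5 mL of diluted culture), expressed as a multiple of LD50. A single subcutaneous dose of 1.0 mL test solution was given at the dorsal neck base within 5 min of infection. Dose range 250 to 0.05 mg/kg. Six mice per group. ED50 (protective dose) by Reed-Muench.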

[7] = test system: Proteus mirabilis; experiment: The compound was tested in vitro for minimum inhibitory concentration against Proteus mirabilis 90; type: functional
Method in brief: (§2)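 Proteus MICs by agar dilution on Mueller-Hinton medium containing 3% agar. Serial 2-fold dilutions gave final 128 to 0.0156 μg/mL (further to 0.000977 μg/mL). Inoculum was overnight broth diluted 100-fold, about 3×10^4 CFU/spot. Plates read after overnight incubation at 36 °C.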

[8] = test system: Proteus vulgaris; experiment: The compound was tested in vitro for minimum inhibitory concentration against Proteus vulgaris 1028 BC; type: functional; method in brief: as §2
[9] = test system: Staphylococcus aureus; experiment: The compound was tested in vitro for minimum inhibitory concentration against Staphylococcus aureus 67-0; type: functional; method in brief: as §1
[10] = test system: Staphylococcus aureus; experiment: (§3) The compound was tested in vitro for minimum inhibitory concentration against Staphylococcus aureus 753; type: functional, staphylococcus aureus smith; method in brief: as §1
[11] = test system: Streptococcus pyogenes; experiment: The compound was tested in vitro for minimum inhibitory concentration against Streptococcus pyogenes; type: functional
Method in brief: (§4)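 Streptococci tested by agar dilution on brain heart infusion agar with 20 units/mL bovine liver catalase. Final drug range 128 to 0.0156 μg/mL by 2-fold steps, extended to 0.000977 μg/mL when required. Inoculum about 3×10^4 CFU/spot from overnight broth diluted 100-fold. MIC after overnight incubation at 36 °C.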

[12] = test system: Serratia marcescens; experiment: The compound was tested in vitro for minimum inhibitory concentration against Serratia marcescens 1071; type: functional; method in brief: as §1
[13] = test system: Streptococcus pneumoniae; experiment: The compound was tested in vitro for minimum inhibitory concentration against Streptococcus pneumoniae 6301; type: functional; method in brief: as §4
[14] = test system: Klebsiella pneumoniae; experiment: The compound was tested in vitro for minimum inhibitory concentration against Klebsiella pneumoniae A; type: functional; method in brief: as §1
[15] = test system: Staphylococcus aureus; experiment: animal or person; conditions: in Mus musculus
[16] = test system: Escherichia coli; experiment: The compound was tested in vitro for minimum inhibitory concentration against Escherichia coli ATCC 25922; type: functional; method in brief: as §1
[17] = test system: Escherichia coli; experiment: Minimum inhibitory concentration required to inhibit the activity of Escherichia coli ATCC 25922; type: functional; method in brief: as §1
[18] = test system: Escherichia coli; experiment: Minimum inhibitory concentration required to inhibit the activity of Escherichia coli UB1005; type: functional; method in brief: as §1
[19] = test system: Escherichia coli; experiment: Minimum inhibitory concentration for inhibition of [14C]- Pen G binding to Escherichia coli UB1005; type: functional
Method in brief: (§5)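 Membranes from sonicated E. coli UB1005 were solubilized. Binding to penicillin-binding proteins was measured as inhibition of [14C]penicillin G binding.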

[20] = test system: Escherichia coli; experiment: The compound was tested in vitro for minimum inhibitory concentration against Escherichia coli 257; type: functional; method in brief: as §1
[21] = test system: Escherichia coli; experiment: The compound was tested in vitro for minimum inhibitory concentration against Escherichia coli TEM-1; type: functional; method in brief: as §1
[22] = test system: Enterobacter cloacae; experiment: The compound was tested in vitro for minimum inhibitory concentration against Enterobacter cloacae P99; type: functional
[23] = test system: Pseudomonas aeruginosa; experiment: The compound was tested in vitro for minimum inhibitory concentration against Pseudomonas aeruginosa 18S/H; type: functional; method in brief: as §1
[24] = test system: Escherichia coli; experiment: The compound was evaluated for the inhibition of [14C]- Pen G binding to Escherichia coli UB1005 penicillin-binding protein 1a 90 kDa.; method in brief: as §5
[25] = test system: Escherichia coli; experiment: The compound was evaluated for the inhibition of [14C]- Pen G binding to Escherichia coli UB1005 penicillin-binding protein 1b 90 kDa.; method in brief: as §5
[26] = test system: Escherichia coli; experiment: The compound was evaluated for the inhibition of [14C]- Pen G binding to Escherichia coli UB1005 penicillin-binding protein 2 66 kDa.; method in brief: as §5
[27] = test system: Escherichia coli; experiment: The compound was evaluated for the inhibition of [14C]- Pen G binding to Escherichia coli UB1005 penicillin-binding protein 3 60 kDa.; method in brief: as §5
[28] = test system: Pseudomonas aeruginosa; experiment: The compound was tested in vitro for minimum inhibitory concentration against Pseudomonas aeruginosa 8780; type: functional; method in brief: as §1
[29] = test system: Staphylococcus aureus; experiment: as §3; type: functional; method in brief: as §1
[30] = test system: Staphylococcus aureus; experiment: The compound was tested in vitro for minimum inhibitory concentration against Staphylococcus aureus smith; type: functional; method in brief: as §1

| MIC [1] | MIC [2] | IC50 [3] | MIC [4] | MIC [7] | MIC [8] | MIC [9] | MIC [11] | MIC [12] | MIC [13] | MIC [14] | MIC [16] | MIC [17] | MIC [18] | MIC [19] | MIC [20] | MIC [21] | MIC [22] | MIC [23] | Inhibitory concentration [24] | Compound | also measured |
| --- | --- | --- | --- | --- | --- | --- | --- | --- | --- | --- | --- | --- | --- | --- | --- | --- | --- | --- | --- | --- | --- |
| 0.125 µg/mL (≈ 0.153 µM) | 1 µg/mL (≈ 1.23 µM) | 1.7 µg/mL (≈ 2.09 µM) | 0.5 µg/mL (≈ 0.614 µM) | 0.125 µg/mL (≈ 0.153 µM) | 0.125 µg/mL (≈ 0.153 µM) | 4 µg/mL (≈ 4.91 µM) | 0.063 µg/mL (≈ 0.0773 µM) | 0.25 µg/mL (≈ 0.307 µM) | 0.125 µg/mL (≈ 0.153 µM) | 0.125 µg/mL (≈ 0.153 µM) | 0.031 µg/mL (≈ 0.038 µM) | 0.03 µg/mL (≈ 0.0368 µM) | 1 µg/mL (≈ 1.23 µM) | 1 µg/mL (≈ 1.23 µM) | 0.031 µg/mL (≈ 0.038 µM) | 0.063 µg/mL (≈ 0.0773 µM) | 0.063 µg/mL (≈ 0.0773 µM) | 1 µg/mL (≈ 1.23 µM) | 100 µg/mL | Nc1nc(/C(=N/OCC(=O)O)C(=O)N[C@@H]2C(=O)N3C(C(=O)O)=C(COC(=O)N4CCN(c5cc6c(cc5F)c(=O)c(C(=O)O)cn6C5CC5)CC4)CS[C@H]23)cs1 | Inhibitory concentration [25]: 10 µg/mL; Inhibitory concentration [26]: > 100 µg/mL; Inhibitory concentration [27]: < 0.1 µg/mL; MIC [28]: 1 µg/mL (≈ 1.23 µM); MIC [29]: 4 µg/mL (≈ 4.91 µM); MIC [30]: 0.5 µg/mL (≈ 0.614 µM) |
| 0.063 µg/mL (≈ 0.0962 µM) | 4 µg/mL (≈ 6.11 µM) | 1 µg/mL (≈ 1.53 µM) | 0.125 µg/mL (≈ 0.191 µM) | 0.5 µg/mL (≈ 0.764 µM) | 0.031 µg/mL (≈ 0.0474 µM) | 2 µg/mL (≈ 3.06 µM) | 0.031 µg/mL (≈ 0.0474 µM) | 0.125 µg/mL (≈ 0.191 µM) | 0.031 µg/mL (≈ 0.0474 µM) | 0.125 µg/mL (≈ 0.191 µM) | 0.063 µg/mL (≈ 0.0962 µM) | 0.06 µg/mL (≈ 0.0917 µM) | 1 µg/mL (≈ 1.53 µM) | 1 µg/mL (≈ 1.53 µM) | 0.063 µg/mL (≈ 0.0962 µM) | 0.063 µg/mL (≈ 0.0962 µM) | < 0.016 µg/mL | 0.5 µg/mL (≈ 0.764 µM) | > 100 µg/mL | N#CCC(=O)N[C@@H]1C(=O)N2C(C(=O)O)=C(COC(=O)N3CCN(c4cc5c(cc4F)c(=O)c(C(=O)O)cn5C4CC4)CC3)CS[C@H]12 | Inhibitory concentration [25]: > 100 µg/mL; Inhibitory concentration [26]: > 100 µg/mL; Inhibitory concentration [27]: 100 µg/mL; MIC [28]: 1 µg/mL (≈ 1.53 µM); MIC [29]: 1 µg/mL (≈ 1.53 µM); MIC [30]: 0.25 µg/mL (≈ 0.382 µM) |

| Compound | MIC [1] | MIC [2] | IC50 [3] | MIC [4] | MIC [7] | MIC [8] | MIC [9] | MIC [11] | MIC [12] | MIC [13] | MIC [14] | MIC [16] | MIC [17] | MIC [18] | MIC [19] | MIC [20] | MIC [21] | MIC [22] | MIC [23] | Inhibitory concentration [24] | also measured |
| --- | --- | --- | --- | --- | --- | --- | --- | --- | --- | --- | --- | --- | --- | --- | --- | --- | --- | --- | --- | --- | --- |
| O=C(O)c1cn(C2CC2)c2cc(N3CCNCC3)c(F)cc2c1=O [CIPROFLOXACIN] | 0.031 µg/mL (≈ 0.0936 µM) | 1 µg/mL (≈ 3.02 µM) | 0.3 µg/mL (≈ 0.905 µM) | 2 µg/mL (≈ 6.04 µM) | 0.063 µg/mL (≈ 0.19 µM) | 0.016 µg/mL (≈ 0.0483 µM) | 0.5 µg/mL (≈ 1.51 µM) | 0.5 µg/mL (≈ 1.51 µM) | 0.063 µg/mL (≈ 0.19 µM) | 1 µg/mL (≈ 3.02 µM) | 0.25 µg/mL (≈ 0.754 µM) | – | – | – | – | – | – | – | – | – | ED50 [5]: 3 mg/kg; ED50 [6]: > 50 mg/kg; MIC [10]: 0.25 µg/mL (≈ 0.754 µM); ED50 [15]: 2 mg/kg |
